Results of several laboratories.
Protocols differ between the studies behind these lines.
Target: Tyrosine-protein kinase receptor Tie-1 (TIE1, Homo sapiens, UniProt P35590)

| SMILES | effect on | technique | tested at | remaining binding |
| --- | --- | --- | --- | --- |
| O=C(c1ccc(Nc2ncc(Cl)c(-c3cc4ccccc4s3)n2)cc1)N1CCC(N2CCCC2)CC1 | binding | competition with immobilised ligand | 1 µM | 4.8% |
| CS(=O)(=O)N1CCCC(NC(=O)[C@H](CCC2CCCCC2)NC(=O)c2ccc(CNC(=O)c3cnc4ccccn34)cc2)C1 (stereo partly shown) | cell-free assay | competition with immobilised ligand | 0.1 µM | 100% |
| CN(CCCC(F)(F)F)c1nccc(-c2cnn3ncccc23)n1 | binding |  | 1 µM | 100% |
| FC(F)(F)Oc1cccc(-c2cnc3ccc(-c4ccncc4)nn23)c1 | cell-free assay | competition with immobilised ligand | 5 µM | 84% |
| COc1cnc(Nc2cccc(S(N)(=O)=O)c2)nc1N1CCN(c2ccccc2)CC1 | binding | competition with immobilised ligand | 1 µM | 99% |
| C[C@@H](c1ccc(-n2cnc3c(N)ncnc32)cc1)N1CCc2nn(C)c(Cc3ccccc3)c2C1=O | binding | competition with immobilised ligand | 0.1 µM | 84% |
| CN(c1nccc(-c2cnn3ncccc23)n1)C1CC1 | binding |  | 1 µM | 100% |
| O=C(NCC1CCOCC1)c1n[nH]cc1NC(=O)c1c(F)cccc1F | binding | competition with immobilised ligand | 1 µM | 85% |
| N[C@@H]1CCN(c2nccc(-c3cnn4ncccc34)n2)C1 | binding |  | 1 µM | 100% |
| C[C@H](NC(=O)c1cnc2n1[C@](C)(Cc1ccc(C#N)cc1)C(=O)N2c1cc(Cl)c(F)c(Cl)c1)C(=O)NC1(c2ccccn2)CC1 | cell-free assay | competition with immobilised ligand | 1 µM | 100% |
| CN(C)c1nccc(-c2cnc3ncccn23)n1 | binding |  | 1 µM | 83% |
| COc1cnc(Nc2cccc(S(N)(=O)=O)c2)nc1N1CCN(c2ccccc2)C(=O)C1 | binding | competition with immobilised ligand | 1 µM | 100% |
| CCS(=O)(=O)c1cc2cc(C[C@](O)(CC(C)(C)c3ccc(F)cc3C(N)=O)C(F)(F)F)[nH]c2cn1 | cell-free assay | competition with immobilised ligand | 1 µM | 100% |
| COc1ncc2cc3ccccc3nc2c1C#N | cell-free assay | competition with immobilised ligand | 5 µM | 100% |
| CCCCN(CCCC)C(=O)CN1C[C@@H](c2cc(OC)c3c(c2)OCO3)[C@H](C(=O)O)[C@H]1CC(C)(C)CCC | cell-free assay | competition with immobilised ligand | 1 µM | 94.7% |
| C=CC(=O)N1CCC(C(=O)NCC(=O)N2CCN(c3nc(-c4cnc(N)nc4C(F)F)nc(N4CCOCC4)n3)CC2)CC1 | binding | competition with immobilised ligand | 1 µM | 100% |
| Cc1noc([C@H]2C[C@@H](c3ccc(C(F)(F)F)cc3)CN(C(=O)N3CCS(=O)(=O)C3)C2)n1 | cell-free assay | competition with immobilised ligand | 1 µM | 89% |
| Cc1cnc(Nc2ccc(C(=O)N3CCC(N4CCCC4)CC3)cc2)nc1-c1cc2ccccc2s1 | binding | competition with immobilised ligand | 1 µM | 10% |
| F[C@@H]1CCN(c2nccc(-c3cnn4ncccc34)n2)C1 | binding |  | 1 µM | 100% |
| Cc1cc(-n2nc(Cc3cc(F)cc(C(F)(F)F)c3)nc2C)ccc1C(N)=O | cell-free assay | competition with immobilised ligand | 1 µM | 100% |
| C[C@H]1CCN(c2nccc(-c3cnn4ncccc34)n2)C1 | binding |  | 1 µM | 75% |
| O=C(NCCCN1CCOCC1)c1ccc(Nc2ncc(Cl)c(-c3ccc(Cl)s3)n2)cc1 | binding | competition with immobilised ligand | 1 µM | 44% |
